# ChEMBL document CHEMBL1140808, “Antiproliferative effects of dibenzocyclooctadiene lignans isolated from Schisandra chinensis in human cancer cells” (Bioorg Med Chem Lett, 2008)
# The source made the active and inactive calls. No cut-off for these calls is given here.
# Columns and labels:
# K562 = assay: Antiproliferative activity against human K562 cells after 72 hrs by MTT assay; format: functional, cell-based
# SNU-638 = assay: Antiproliferative activity against human SNU638 cells after 72 hrs by SRB assay; format: functional, cell-based
# T47D = assay: Antiproliferative activity against human T47D cells after 72 hrs by SRB assay; format: functional, cell-based
# A549 [1] = assay: Antiproliferative activity against human A549 cells after 72 hrs by SRB assay; format: functional, cell-based
# HCT-15 = assay: Antiproliferative activity against human HCT15 cells after 72 hrs by SRB assay; format: functional, cell-based
# MDA-MB-231 = assay: Antiproliferative activity against human MDA-MB-231 cells after 72 hrs by SRB assay; format: functional, cell-based; conditions: MDA-MB-231, 72 h
# SK-HEP1 = assay: Antiproliferative activity against human SK-HEP1 cells after 72 hrs by SRB assay; format: functional, cell-based; conditions: SK-HEP1, 72 h
# A549 [2] = assay: Cell cycle arrest in human A549 cells assessed as accumulation at G2/M phase at 10 uM after 24 hrs; format: functional
# Method in brief: (§1)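 A549 human lung cancer cells exposed 24 h to the lignan over 3.75–60 µM. Cell cycle distribution measured by flow cytometry. The percentage of cells in each phase (G0/G1, S, G2/M, sub-G1) was derived by cell cycle modelling of the DNA histograms.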
# A549 [3] = assay: Cell cycle arrest in human A549 cells assessed as accumulation at G2/M phase at 40 uM after 24 hrs; format: functional; method in brief: as §1
# A549 [4] = assay: Effect on cyclin A expression in human A549 cells at 60 uM after 24 hrs; format: functional, cell-based
# Method in brief: (§2)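 Protein levels measured by Western blot in A549 human lung cancer cells after 24 h exposure to a range of lignan concentrations.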
# A549 [5] = assay: Effect on cdk2 expression in human A549 cells after 24 hrs; format: functional, cell-based; method in brief: as §2
# A549 [6] = assay: Effect on cdk4 expression in human A549 cells after 24 hrs; format: functional, cell-based; method in brief: as §2
# A549 [7] = assay: Cell cycle arrest in human A549 cells assessed as accumulation at S phase at 5 uM after 24 hrs; format: functional; method in brief: as §1
# A549 [8] = assay: Cell cycle arrest in human A549 cells assessed as accumulation at G0/G1 phase at 10 uM after 24 hrs; format: functional; method in brief: as §1
# A549 [9] = assay: Cell cycle arrest in human A549 cells assessed as accumulation at subG1 phase at 20 uM after 24 hrs; format: functional; method in brief: as §1
# A549 [10] = assay: Cell cycle arrest in human A549 cells assessed as accumulation at subG1 phase at 60 uM after 24 hrs; format: functional; method in brief: as §1
# A549 [11] = assay: Effect on cyclin D1 expression in human A549 cells after 24 hrs; format: functional, cell-based; method in brief: as §2
# A549 [12] = assay: Cell cycle arrest in human A549 cells assessed as accumulation at G2/M phase at 60 uM after 24 hrs; format: functional; method in brief: as §1
# A549 [13] = assay: Cell cycle arrest in human A549 cells assessed as accumulation at S phase at 10 uM after 24 hrs; format: functional; method in brief: as §1
# A549 [14] = assay: Effect on p27 expression in human A549 cells after 24 hrs; format: functional, cell-based; method in brief: as §2
# A549 [15] = assay: Cell cycle arrest in human A549 cells assessed as accumulation at G0/G1 phase at 5 uM after 24 hrs; format: functional; method in brief: as §1
# A549 [16] = assay: Cell cycle arrest in human A549 cells assessed as accumulation at subG1 phase at 5 uM after 24 hrs; format: functional; method in brief: as §1
# A549 [17] = assay: Cell cycle arrest in human A549 cells assessed as accumulation at G0/G1 phase at 20 uM after 24 hrs; format: functional; method in brief: as §1
# A549 [18] = assay: Cell cycle arrest in human A549 cells assessed as accumulation at S phase at 20 uM after 24 hrs; format: functional; method in brief: as §1
# A549 [19] = assay: Cell cycle arrest in human A549 cells assessed as accumulation at G2/M phase at 5 uM after 24 hrs; format: functional; method in brief: as §1
# A549 [20] = assay: Cell cycle arrest in human A549 cells assessed as accumulation at S phase at 40 uM after 24 hrs; format: functional; method in brief: as §1
# A549 [21] = assay: Cell cycle arrest in human A549 cells assessed as accumulation at G0/G1 phase at 40 uM after 24 hrs; format: functional; method in brief: as §1
# A549 [22] = assay: Cell cycle arrest in human A549 cells assessed as accumulation at G0/G1 phase at 60 uM after 24 hrs; format: functional; method in brief: as §1
# A549 [23] = assay: Cell cycle arrest in human A549 cells assessed as accumulation at S phase at 60 uM after 24 hrs; format: functional; method in brief: as §1
# A549 [24] = assay: Cell cycle arrest in human A549 cells assessed as accumulation at subG1 phase at 40 uM after 24 hrs; format: functional; method in brief: as §1
# A549 [25] = assay: Inhibition of human retinoblastoma protein phosphorylation in A549 cells after 24 hrs; format: cell-based; method in brief: as §2
# A549 [26] = assay: Cell cycle arrest in human A549 cells assessed as accumulation at G2/M phase at 20 uM after 24 hrs; format: functional; method in brief: as §1
# A549 [27] = assay: Cell cycle arrest in human A549 cells assessed as accumulation at subG1 phase at 10 uM after 24 hrs; format: functional; method in brief: as §1
smiles,measurement,setting,value
COc1c2c(cc3c1-c1c(cc4c(c1OC)OCO4)C[C@H](C)[C@H](C)C3)OCO2 [SCHISANDRIN C],IC50,"K562; Homo sapiens, K562, 72 h",> 100 µM
same,IC50,"SNU-638; Homo sapiens, SNU-638, 72 h",> 100 µM
same,IC50,"T47D; Homo sapiens, T47D, 72 h",> 100 µM
same,IC50,"A549 [1]; Homo sapiens, A549, 72 h",> 100 µM
same,IC50,"HCT-15; Homo sapiens, HCT-15, 72 h",> 100 µM
same,IC50,MDA-MB-231,> 100 µM
same,IC50,SK-HEP1,> 100 µM
COc1cc2c(c(OC)c1OC)-c1c(cc3c(c1OC)OCO3)C[C@H](C)[C@](C)(O)[C@H]2OC(=O)c1ccccc1 [GOMISIN C],IC50,"K562; Homo sapiens, K562, 72 h",> 100 µM
same,IC50,"SNU-638; Homo sapiens, SNU-638, 72 h",44.7 µM
same,IC50,"T47D; Homo sapiens, T47D, 72 h",51.2 µM
same,IC50,"A549 [1]; Homo sapiens, A549, 72 h",> 100 µM
same,IC50,"HCT-15; Homo sapiens, HCT-15, 72 h",> 100 µM
same,IC50,MDA-MB-231,56.4 µM
same,IC50,SK-HEP1,70.4 µM
C/C=C(\C)C(=O)O[C@H]1c2cc(OC)c(OC)c(OC)c2-c2c(cc3c(c2OC)OCO3)C[C@H](C)[C@]1(C)O [GOMISIN B],IC50,"K562; Homo sapiens, K562, 72 h",> 100 µM
same,IC50,"SNU-638; Homo sapiens, SNU-638, 72 h",> 100 µM
same,IC50,"T47D; Homo sapiens, T47D, 72 h",> 100 µM
same,IC50,"A549 [1]; Homo sapiens, A549, 72 h",> 100 µM
same,IC50,"HCT-15; Homo sapiens, HCT-15, 72 h",> 100 µM
same,IC50,MDA-MB-231,> 100 µM
same,IC50,SK-HEP1,> 100 µM
C/C=C(\C)C(=O)O[C@H]1c2cc(OC)c(OC)c(OC)c2-c2c(cc3c(c2O)OCO3)C[C@H](C)[C@]1(C)O [SCHISANTHERIN C],Activity,A549 [2],18%
same,Activity,A549 [3],15.9%
same,Activity,A549 [4],inactive
same,Activity,A549 [5],inactive
same,IC50,"K562; Homo sapiens, K562, 72 h",11.3 µM
same,Activity,A549 [6],inactive
same,Activity,A549 [7],31.8%
same,IC50,"SNU-638; Homo sapiens, SNU-638, 72 h",15.3 µM
same,Activity,A549 [8],50.4%
same,Activity,A549 [9],0.6%
same,Activity,A549 [10],2.5%
same,Activity,A549 [11],inactive
same,Activity,A549 [12],10.8%
same,Activity,A549 [13],31.6%
same,Activity,A549 [14],Active
same,IC50,"T47D; Homo sapiens, T47D, 72 h",26.1 µM
same,Activity,A549 [15],50.1%
same,Activity,A549 [16],0.6%
same,Activity,A549 [17],57.9%
same,Activity,A549 [18],26%
same,IC50,"A549 [1]; Homo sapiens, A549, 72 h",5.6 µM
same,Activity,A549 [19],18.1%
same,Activity,A549 [20],18.8%
same,Activity,A549 [21],65.3%
same,IC50,"HCT-15; Homo sapiens, HCT-15, 72 h",5.6 µM
same,Activity,A549 [22],75%
same,IC50,MDA-MB-231,33.5 µM
same,Activity,A549 [23],8.2%
same,Activity,A549 [24],1.1%
same,IC50,SK-HEP1,19.9 µM
same,Activity,A549 [25],Active
same,Activity,A549 [26],16.2%
same,Activity,A549 [27],1.5%
COc1cc2c(c(OC)c1OC)-c1c(cc(OC)c(OC)c1OC)C[C@](C)(O)[C@@H](C)C2 [SCHIZANDRIN],IC50,"K562; Homo sapiens, K562, 72 h",25 µM
same,IC50,"SNU-638; Homo sapiens, SNU-638, 72 h",21.1 µM
same,IC50,"T47D; Homo sapiens, T47D, 72 h",19.8 µM
same,IC50,"A549 [1]; Homo sapiens, A549, 72 h",20.7 µM
same,IC50,"HCT-15; Homo sapiens, HCT-15, 72 h",50.2 µM
same,IC50,MDA-MB-231,61.5 µM
same,IC50,SK-HEP1,71.3 µM
COc1cccc2c1C(=O)c1c(O)c3c(c(O)c1C2=O)C[C@@](O)(C(=O)CO)C[C@@H]3O[C@H]1C[C@H](N)[C@H](O)[C@H](C)O1 [DOXORUBICIN],IC50,"SNU-638; Homo sapiens, SNU-638, 72 h",0.07 µM
same,IC50,"T47D; Homo sapiens, T47D, 72 h",0.1 µM
same,IC50,"A549 [1]; Homo sapiens, A549, 72 h",0.1 µM
same,IC50,"HCT-15; Homo sapiens, HCT-15, 72 h",0.6 µM
same,IC50,MDA-MB-231,0.2 µM
same,IC50,SK-HEP1,0.1 µM
COc1cc2c(c(OC)c1OC)-c1c(cc3c(c1OC)OCO3)C[C@H](C)[C@H](C)C2 (stereo in doubt; form 1) [WUWEIZISU B],IC50,K562; k562,22 µM
same,IC50,SNU-638; snu-638,23.1 µM
same,IC50,T47D; t47d,19.2 µM
same,IC50,A549 [1]; a549,21.1 µM
same,IC50,HCT-15; hct-15,14.1 µM
COc1cc2c(c(OC)c1OC)-c1c(cc3c(c1OC)OCO3)C[C@H](C)[C@](C)(O)C2 [GOMISIN A],IC50,"K562; Homo sapiens, K562, 72 h",> 100 µM
same,IC50,"SNU-638; Homo sapiens, SNU-638, 72 h",90.5 µM
same,IC50,"T47D; Homo sapiens, T47D, 72 h",> 100 µM
same,IC50,"A549 [1]; Homo sapiens, A549, 72 h",84.1 µM
same,IC50,"HCT-15; Homo sapiens, HCT-15, 72 h",> 100 µM
same,IC50,MDA-MB-231,> 100 µM
same,IC50,SK-HEP1,> 100 µM
COc1cc2c(c(OC)c1OC)-c1c(cc3c(c1OC)OCO3)C[C@H](C)[C@H](C)C2 (stereo in doubt; form 2) [WUWEIZISU B],IC50,K562; k562,62.6 µM
same,IC50,SNU-638; snu-638,> 100 µM
same,IC50,T47D; t47d,> 100 µM
same,IC50,A549 [1]; a549,87.8 µM
same,IC50,HCT-15; hct-15,88.1 µM
same,IC50,MDA-MB-231,> 100 µM
same,IC50,SK-HEP1,> 100 µM
COc1cc2c(c(OC)c1OC)-c1c(cc(OC)c(OC)c1OC)C[C@H](C)[C@H](C)C2 [SCHISANDRIN A],IC50,"K562; Homo sapiens, K562, 72 h",> 100 µM
same,IC50,"SNU-638; Homo sapiens, SNU-638, 72 h",53.1 µM
same,IC50,"T47D; Homo sapiens, T47D, 72 h",40 µM
same,IC50,"A549 [1]; Homo sapiens, A549, 72 h",> 100 µM
same,IC50,"HCT-15; Homo sapiens, HCT-15, 72 h",> 100 µM
same,IC50,MDA-MB-231,> 100 µM
same,IC50,SK-HEP1,42 µM
